Data set [1] is filed under the species Felis catus. Put plainly: acetylcholine antagonist effect of compound on cat blood pressure at concentration 5.7*10e-7 in 12 min. The format is functional. In short, it runs like this: (§1)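 Adult cats under ip α-chloralose (80 mg/kg) plus pentobarbitone (6 mg/kg), bilaterally vagotomized and artificially respired. Carotid blood pressure was recorded. An iv acetylcholine dose giving 70–80% of maximal vasodepressor response was used. After iv test drug, acetylcholine responses were checked at 1 min and then every 2–3 min and expressed as % of control. Doses were given in mol/kg, escalating after recovery.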

For data set [2], the species on record is Felis catus. The experiment in a line: acetylcholine antagonist effect of compound on cat blood pressure at concentration 5.7*10e-7 in 15 min. The format is functional. In short, it runs like this:
as §1

The species entered for data set [3] is Felis catus. The experiment in a line: acetylcholine antagonist effect of compound on cat blood pressure at concentration 5.7*10e-7 in 18 min. The format is functional. In short, it runs like this: as §1
The species named for data set [4] is Felis catus. The experiment in a line: acetylcholine antagonist effect of compound on cat blood pressure at concentration 5.7*10e-7 in 1 min. The format is functional. In short, it runs like this:
as §1

For data set [5], the species on record is Felis catus. Put plainly: acetylcholine antagonist effect of compound on cat blood pressure at concentration 5.7*10e-7 in 21 min. The format is functional. In short, it runs like this:
as §1

The species entered for data set [6] is Felis catus. The experiment in a line: acetylcholine antagonist effect of compound on cat blood pressure at concentration 5.7*10e-7 in 24 min. The format is functional. A digest of the protocol:
as §1

Data set [7] is filed under the species Felis catus. The experiment in a line: acetylcholine antagonist effect of compound on cat blood pressure at concentration 5.7*10e-7 in 3 min. The format is functional. In short, it runs like this:
as §1

The species entered for data set [8] is Felis catus. The experiment in a line: acetylcholine antagonist effect of compound on cat blood pressure at concentration 5.7*10e-7 in 6 min. The format is functional. In short, it runs like this:
as §1

The species named for data set [9] is Felis catus. Put plainly: acetylcholine antagonist effect of compound on cat blood pressure at concentration 5.7*10e-7 in 9 min. The format is functional. A digest of the protocol:
as §1

The species entered for data set [10] is Felis catus. The experiment in a line: acetylcholine antagonist effect of compound on cat blood pressure at concentration 5.7*10e-8 in 10 min. The format is functional. In short, it runs like this: as §1
In data set [11] the test system is Felis catus. Put plainly: acetylcholine antagonist effect of compound on cat blood pressure at concentration 5.7*10e-8 mol/kg in 1 min. The format is functional. A digest of the protocol:
as §1

For data set [12], the species on record is Felis catus. The experiment in a line: acetylcholine antagonist effect of compound on cat blood pressure at concentration 5.7*10e-8 in 4 min. The format is functional. In short, it runs like this:
(§2)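 Adult cats anesthetized ip with α-chloralose (80 mg/kg) plus sodium pentobarbitone (6 mg/kg), bilaterally vagotomized, artificially respired. Carotid arterial pressure recorded. Drugs given iv via brachial vein. Acetylcholine dose giving 70-80% of maximal vasodepressor response used throughout. Test drug injected, acetylcholine response checked 1 min later, then every ~2-3 min. Value is % of control vasodepressor response to acetylcholine.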

The species named for data set [13] is Felis catus. Put plainly: acetylcholine antagonist effect of compound on cat blood pressure at concentration 5.7*10e-8 in 6 min. The format is functional. In short, it runs like this: as §2
Data set [14] is filed under the species Felis catus. The experiment in a line: acetylcholine antagonist effect of compound on cat blood pressure at concentration 5.7*10e-8 in 8 min. The format is functional. In short, it runs like this: as §2
For data set [15], the species on record is Cavia porcellus. Put plainly: Anticholinergic activity was measured by the guinea pig ileum test. The note with it: for Kb: Cavia porcellus, Ileum, read-out: pA2 (converted). The format is functional. In short, it runs like this: (§3)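 Guinea pig whole ileum strips in McEwan's solution, gassed with O2/CO2 95:5, 37 °C organ bath, 1 g tension. Cumulative acetylcholine concentration-response curves were run to constancy, then repeated after 15–20 min equilibration with increasing antagonist concentrations. Mean curves gave dose ratios, from which competitive antagonism and pA2 were derived.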

For data set [16], the species on record is Cavia porcellus. The experiment in a line: Antihistamine activity was measured by the guinea pig ileum test. The format is functional. The settings on record: for Kb: Cavia porcellus, Ileum, read-out: pA2 (converted). A digest of the protocol: (§4)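 Guinea pig ileum strips, McEwan's solution, Carbogen, 37 °C, 1 g tension. Cumulative histamine concentration-response curves were recorded before and after 15–20 min equilibration with rising antagonist concentrations. pA2 came from dose ratios of mean curves.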

The species named for data set [17] is Felis catus. The experiment in a line: acetylcholine antagonist effect of compound on cat blood pressure at concentration 5.4*10e-8 in 2 min.
A short description of data set [18]: The hydrolytic kinetics expressed as Kobs was measured at 7.4 pH at 37 degree C. The format is ADME. The note with it: pH 7.4. A digest of the protocol: (§5)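 Chemical hydrolysis in 0.5 M potassium phosphate, pH 7.4, 37 °C. Rate was followed by appearance of the acid product or loss of the quaternary salt. Where salt contained amine hydrochloride, initial concentration was taken from final acid after complete hydrolysis. Half-life was estimated from both where resolved.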

The species entered for data set [19] is Cavia porcellus. The experiment in a line: Antihistamine activity was measured by the guinea pig ileum test; c = NA means no activity found at the doses used. The format is functional. In short, it runs like this: as §4
The nature of data set [20]: Half life period was measured at 7.4 pH from d[acid]/dt. The format is ADME. The note with it: pH 7.4. A digest of the protocol: as §5
Data set [21] in a line: Half life period was measured at 7.4 pH from d[quant]/dt. The format is ADME. The settings on record: pH 7.4. A digest of the protocol:
as §5

The species named for data set [22] is Cavia porcellus. The experiment in a line: Anticholinergic activity was measured by the guinea pig ileum test; c = NA means no activity found at the doses used. The format is functional. In short, it runs like this:
as §3

A short description of data set [23]: Half life period was measured at 37 degree C in dog plasma from d[quant]/dt. The format is ADME, Canis lupus familiaris. A digest of the protocol: (§6)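 Fresh dog blood was centrifuged and the upper layer filtered through 0.8 and 0.2 µm membranes. 2 mL plasma samples with gentisic acid internal standard were incubated. 5 µL aliquots taken at intervals were assayed against acid standard curves in methanol. Rates came from acid appearance or quaternary salt loss.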

The species named for data set [24] is Sus scrofa. The experiment in a line: Half life period was measured at 37 degree C in […] from d[acid]/dt. The format is ADME. The note with it: pig, in vitro; in the assay text read “esterase” for “plasma”. A digest of the protocol: (§7)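 Hog liver carboxylesterase (EC 3.1.1.1), 2.4 units, with substrate at 5.6×10^-3 mol L-1 in 0.5 M potassium phosphate pH 7.4 containing gentisate internal standard, 37 °C. Rate was taken from acid formation.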

For data set [25], the species on record is Canis familiaris. The experiment in a line: The hydrolytic kinetics expressed as Kobs was measured in dog plasma at 37 degree C. The format is ADME, Canis lupus familiaris. A digest of the protocol:
as §6

The species entered for data set [26] is Sus scrofa. Put plainly: The hydrolytic kinetics expressed as Kobs was measured in […] at 37 degree C. The format is ADME. The settings on record: pig. A digest of the protocol:
as §7

Structures are written as SMILES.

One may read the pA2 as a measure of antagonist potency on a negative log scale. By half-life is commonly meant the time in which the quantity being followed falls by half.

With `CC[N+](CC)(CC)COC(=O)C(c1ccccc1)C1CCCCC1.[Cl-]` (stereo not drawn), the Response in data set [1] is 43%; in data set [2] it was 60%; in [3], 78%; in [4], 0%; in data set [5], 93%; in data set [6], 100%. Moreover, the Response in data set [7] was 0%; in data set [8], 0%; in [9], 0%; in [10] it was 100%; in [11] it was 0%; in data set [12], 50%. The Response turned out to be 67% in data set [13], 83% in data set [14] and 0% in [17]. In addition, the Kb is 0.00251 µM in data set [15] and 2 µM in data set [16].
Regarding `C[N+]1(COC(=O)C2(c3ccccc3)CCCC2)CCCC1.[Cl-]`, in data set [18], the K obs was 0.000181 min⁻¹. For the same compound, the Kb in [15] is 0.0501 µM. Further, in data set [19], the pA2 result was “No activity”. In addition, the half-life in [20] is 64 h.
`CC1CCC[N+]1(C)COC(=O)C1(c2ccccc2)CC1.[Cl-]` (stereo not drawn) came in with a K obs in data set [18] of 0.00055 min⁻¹. Besides, the Kb in data set [15] is 0.251 µM; in data set [16], 0.575 µM. The compound further showed a half-life in data set [20] of 21 h.
For the compound `CCC(C(=O)OC[n+]1ccn(C)c1)c1ccccc1.[Cl-]` (stereo not drawn), the half-life is 6 h in data set [21] and 5.7 h in data set [20]. Further, the Kb in data set [15] and in [16] was 1.26 µM throughout.
For the compound `C[N+]1(COC(=O)C2(c3ccccc3)CC2)CCCC1.[Cl-]`, the K obs in data set [18] came to 0.00068 min⁻¹. The Kb in [15] is 1.58 µM. Further, the pA2 entry in [19] was “No activity”. In [20], this compound showed a half-life of 17 h.
`CC(=O)OC1C[N+]2(COC(=O)C(c3ccccc3)C3CCCC3)CCC1CC2.[Cl-]` (stereo not drawn): the pA2 in data set [15] stood at 8.6; in [16] it was 5.7.
As to `CCC(C)C(=O)OC[N+]1(C)CCCC1` (stereo not drawn), in data set [22], the pA2 result was “No activity”. In data set [16], the Kb was 2.51 µM.
Consider `CC[N+](CC)(CC)COC(C)=O`, for which the pA2 result in [22] is “No activity”.
As to `CCC(C(=O)OC[N+](CC)(CC)CC)c1ccccc1.[Cl-]` (stereo not drawn), the half-life in [21] is 2.5 h; in data set [23], 1.4 h; in data set [20], 2.6 h. Besides, in data set [24], the T1/2 was 2.1 h. Besides, the figures for the K obs in [25] and in data set [26] were 0.00815 min⁻¹ and 0.00542 min⁻¹, respectively. Further, the results for the Kb in data set [15] and in data set [16] were 0.251 µM and 0.316 µM, respectively.
As for `C[N+]1(COC(=O)C23CC4CC(CC(C4)C2)C3)CCCC1`, the Kb in data set [15] was 0.126 µM.
In the case of `CC[N+](CC)(CC)COC(=O)C(c1ccccc1)C1CCCC1` (stereo not drawn), the Kb in data set [15] was 0.00316 µM; in [16], 0.0501 µM.
In data set [18], `CC(C(=O)OC[N+]1(C)CCCC1)(c1ccccc1)c1ccccc1.[Cl-]` showed a K obs of 0.000193 min⁻¹. The Kb in data set [15] is 0.00398 µM. In data set [19], the pA2 entry was “No activity”. The half-life in data set [20] was 60 h.

The values above are taken from ChEMBL document CHEMBL1121584, “Soft drugs. 3. A new class of anticholinergic agents” (J Med Chem, 1980).
